{"data": "Published values collected from several papers", "CA1": "Carbonic anhydrase 1 (CA1, Homo sapiens, UniProt P00915)", "LATS1": "Serine/threonine-protein kinase LATS1 (LATS1, Homo sapiens, UniProt O95835)", "UGT1A4": "UDP-glucuronosyltransferase 1A4 (UGT1A4, Homo sapiens, UniProt P22310)", "HTR3A": "5-hydroxytryptamine receptor 3A (HTR3A, Homo sapiens, UniProt P46098)", "SLC18A2": "Synaptic vesicular amine transporter (SLC18A2, Homo sapiens, UniProt Q05940)", "gag-pol reverse transcriptase": "Gag-Pol polyprotein, reverse transcriptase (gag-pol, Human immunodeficiency virus 1, UniProt P03366)", "ACKR3": "Atypical chemokine receptor 3 (ACKR3, Homo sapiens, UniProt P25106)", "CA2": "Carbonic anhydrase 2 (CA2, Homo sapiens, UniProt P00918)", "note": "Each line is one published result; the experiments were not run side by side. pIC50: −log10 of the molar value."}
{"Compound": "O=c1[nH]c(=O)n([C@H]2C[C@H](O)[C@@H](CO)O2)cc1/C=C/Br", "target": "CA1", "test": "enzyme activity, inhibitor, absorbance", "setting": "pH 7.4", "pIC50": 4.91}
{"Compound": "OC1(c2ccc(-c3ccnc4[nH]cc(F)c34)cc2)CCCNCC1 (stereo not drawn)", "target": "LATS1", "test": "target engagement in cells, BRET", "pIC50": 5.15}
{"Compound": "C=C(C)[C@@H]1CC[C@]2(C(=O)O)CC[C@]3(C)[C@H](CC[C@@H]4[C@@]5(C)CC[C@H](O)C(C)(C)[C@@H]5CC[C@]43C)[C@@H]12", "target": "UGT1A4", "test": "enzyme activity, inhibitor", "test system": "human, liver microsomes", "pIC50": 5.38}
{"Compound": "CN1CCC(CNc2ccc3ncc(-c4cccc(OC(F)(F)F)c4)n3n2)CC1", "target": "HTR3A", "test": "ion current", "pIC50": 5.46}
{"Compound": "C[C@H]1c2cccc(O)c2C(=O)C2=C(O)[C@]3(O)C(=O)C(C(N)=O)=C(O)[C@@H](N(C)C)[C@@H]3[C@@H](O)[C@@H]21", "target": "CA1", "test": "enzyme activity, inhibitor, absorbance", "setting": "pH 7.4", "pIC50": 4.90}
{"Compound": "CCCCCCCCCC(=O)CC(=O)Nc1ccccc1", "target": "Transcriptional activator protein LasR (lasR, Pseudomonas aeruginosa, UniProt P25084)", "test": "reporter gene, antagonist", "pIC50": 5.96}
{"Compound": "NC/C(=C\\F)COc1cccc(Cn2c(=S)[nH]c(=O)c3[nH]cnc32)c1", "target": "Diamine oxidase [copper-containing] (AOC1, Homo sapiens, UniProt P19801)", "test": "enzyme activity, inhibitor", "pIC50": "< 4.52"}
{"Compound": "Cc1cc(-c2ccnc3[nH]cc(F)c23)cc(F)c1[C@@]1(O)[C@H](C)CN(C(=O)CN)C[C@@H]1C", "target": "LATS1", "test": "enzyme activity, inhibitor, radiometric", "pIC50": 8.74}
{"Compound": "C=CCc1ccccc1OCC(O)CNC(C)C (stereo not drawn)", "target": "SLC18A2", "test": "transporter uptake, inhibitor", "pIC50": 5.11}
{"Compound": "Cn1cnc([N+](=O)[O-])c1Sc1ncnc2nc[nH]c12", "target": "CA1", "test": "enzyme activity, inhibitor, absorbance", "setting": "pH 7.4", "pIC50": 4.74}
{"Compound": "CNC(=O)c1ccccc1Nc1nc(Nc2ccc(N3CCNCC3)cc2)ncc1Cl", "target": "LATS1", "test": "target engagement in cells, BRET", "pIC50": 6.52}
{"Compound": "O=C1CC2(CCCC2)CC(=O)N1CCCCN1CCN(c2ncccn2)CC1", "target": "SLC18A2", "test": "transporter uptake, inhibitor", "pIC50": 5.66}
{"Compound": "CCCCNc1c2c([nH]c(=O)c1C(=O)OCC)CCC2", "target": "gag-pol reverse transcriptase", "test": "enzyme activity, inhibitor", "pIC50": "< 4.00"}
{"Compound": "C[C@@H]1CC[C@@]2(OC1)O[C@H]1C[C@H]3[C@@H]4CC[C@H]5C[C@@H](O)CC[C@]5(C)[C@H]4CC(=O)[C@]3(C)[C@H]1[C@@H]2C", "target": "UGT1A4", "test": "enzyme activity, inhibitor", "pIC50": 5.64}
{"Compound": "Nc1ccc(S(=O)(=O)c2ccc(N)cc2)cc1", "target": "CA1", "test": "enzyme activity, inhibitor, absorbance", "setting": "pH 7.4", "pIC50": 4.77}
{"Compound": "CNCCC(Oc1ccc(C(F)(F)F)cc1)c1ccccc1 (stereo not drawn)", "target": "SLC18A2", "test": "transporter uptake, inhibitor", "pIC50": 5.56}
{"Compound": "CC(=O)N1C[C@@H](C)[C@](O)(c2c(C)cc(-c3ccnc4[nH]cc(F)c34)cc2F)[C@@H](C)C1", "target": "LATS1", "test": "enzyme activity, inhibitor, radiometric", "pIC50": 8.17}
{"Compound": "COc1cc2c(cc1OC)[C@H]1C[C@@H](OC(=O)[C@@H](N)C(C)C)[C@H](CC(C)C)CN1CC2", "target": "SLC18A2", "test": "transporter uptake, inhibitor, radiometric", "setting": "cell membranes", "pIC50": 6.28}
{"Compound": "CC(C)(C)NC(=O)C1CCN(Cc2cccc(/N=N/c3ccccc3F)c2)CC1", "target": "ACKR3", "test": "ligand displacement, BRET", "pIC50": 5.90}
{"Compound": "CCc1nn(CCCN2CCN(c3cccc(Cl)c3)CC2)c(=O)n1CCOc1ccccc1", "target": "SLC18A2", "test": "transporter uptake, inhibitor", "pIC50": 6.18}
{"Compound": "NC(=O)c1nnn(Cc2cc(Cl)c(C(=O)c3ccc(Cl)cc3)c(Cl)c2)c1N", "target": "HTR3A", "test": "ion current", "pIC50": 5.36}
{"Compound": "CCOC(=O)N1CCC(=C2c3ccc(Cl)cc3CCc3cccnc32)CC1", "target": "CA1", "test": "enzyme activity, inhibitor, absorbance", "setting": "pH 7.4", "pIC50": 4.92}
{"Compound": "C/C=C/CNc1c2c([nH]c(=O)c1C(=O)OCC)CCC2", "target": "gag-pol reverse transcriptase", "test": "enzyme activity, inhibitor", "pIC50": "< 4.00"}
{"Compound": "CC(C)Nc1cccnc1N1CCN(C(=O)c2cc3cc(NS(C)(=O)=O)ccc3[nH]2)CC1", "target": "SLC18A2", "test": "transporter uptake, inhibitor", "pIC50": 5.39}
{"Compound": "NC(=O)N1c2ccccc2C=Cc2ccccc21", "target": "Sodium channel protein type 2 subunit alpha (SCN2A, Homo sapiens, UniProt Q99250)", "test": "ion current, inhibitor, patch clamp", "pIC50": "< 3.52"}
{"Compound": "C[C@@H]1CNC[C@H](C)[C@@]1(O)c1ccc(-c2ccnc3[nH]cc(F)c23)cc1", "target": "LATS1", "test": "enzyme activity, inhibitor, radiometric", "pIC50": 7.96}
{"Compound": "COc1cc2nc(N3CCN(C(=O)c4ccco4)[C@H]4CCCC[C@H]43)nc(N)c2cc1OC (racemic)", "target": "SLC18A2", "test": "transporter uptake, inhibitor", "pIC50": 6.84}
{"Compound": "OC1CCN(c2ccc(/C=N/NC(=S)Nc3ccc(Cl)cc3)cc2)CC1", "target": "CA2", "test": "enzyme activity, inhibitor, absorbance", "pIC50": 6.42}
{"Compound": "OC1(c2ccc(-c3ccnc4[nH]cc(F)c34)cc2)CCNCC1", "target": "LATS1", "test": "enzyme activity, inhibitor, radiometric", "pIC50": 8.54}
{"Compound": "CC(C)(C)NC(=O)C1CCN(Cc2cccc(/N=N/c3ccc(C(F)(F)F)cc3)c2)CC1", "target": "ACKR3", "test": "ligand displacement, BRET", "pIC50": "< 5.00"}
{"Compound": "CCOC(=O)c1c(NCCCCN)c2c([nH]c1=O)CCC2", "target": "gag-pol reverse transcriptase", "test": "enzyme activity, inhibitor", "pIC50": "< 4.00"}
{"Compound": "CN(C/C=C/C#CC(C)(C)C)Cc1cccc2ccccc12", "target": "CA1", "test": "enzyme activity, inhibitor, absorbance", "setting": "pH 7.4", "pIC50": 4.52}
{"Compound": "CCOC(=O)c1c(NCCO)c2c([nH]c1=O)CCC2", "target": "gag-pol reverse transcriptase", "test": "enzyme activity, inhibitor", "pIC50": "< 4.00"}
{"Compound": "Cc1cc(-c2ccnc3[nH]cc(F)c23)cc(F)c1[C@@]1(O)[C@H](C)CNC[C@@H]1C", "target": "LATS1", "test": "target engagement in cells, BRET", "pIC50": 7.57}
{"Compound": "Cn1cc2c(C(=O)O)ccc(NS(=O)(=O)c3ccc(OCC4CCC4)c(Cl)c3)c2n1", "target": "cGMP-dependent 3',5'-cyclic phosphodiesterase (PDE2A, Homo sapiens, UniProt O00408)", "test": "enzyme activity", "pIC50": "< 3.70"}
{"Compound": "CC(C)(C)NC(=O)C1CCN(Cc2cccc(/N=N/c3ccccc3)c2)CC1", "target": "ACKR3", "test": "ligand displacement, BRET", "pIC50": 6.00}
{"Compound": "COc1c(Cl)cccc1Nc1c(-c2ccncc2OC[C@@H]2COCCO2)[nH]c2c1C(=O)NCC2", "target": "Receptor tyrosine-protein kinase erbB-2 (ERBB2, Homo sapiens, UniProt P04626)", "test": "enzyme activity, inhibitor, TR-FRET", "pIC50": "> 9.30"}
{"Compound": "CCOC(=O)c1c(NC)c2c([nH]c1=O)CCC2", "target": "gag-pol reverse transcriptase", "test": "enzyme activity, inhibitor", "pIC50": "< 4.00"}
{"Compound": "CCOCCn1c(C2CCN(CCc3ccc(C(C)(C)C(=O)O)cc3)CC2)nc2ccccc21", "target": "CA2", "test": "enzyme activity, inhibitor, absorbance", "setting": "pH 7.4", "pIC50": 4.87}
{"Compound": "CCOC(=O)c1c(NCCCN)c2c([nH]c1=O)CCC2", "target": "gag-pol reverse transcriptase", "test": "enzyme activity, inhibitor", "pIC50": "< 4.00"}
{"Compound": "CC1CNCCC1(O)c1ccc(-c2ccnc3[nH]cc(F)c23)cc1 (stereo not drawn)", "target": "LATS1", "test": "target engagement in cells, BRET", "pIC50": 5.66}
{"Compound": "CCCCCNc1c2c([nH]c(=O)c1C(=O)OCC)CCC2", "target": "gag-pol reverse transcriptase", "test": "enzyme activity, inhibitor", "pIC50": "< 4.00"}
{"Compound": "Cc1cncc(CN2CCC(=C3c4ccc(Cl)cc4CCc4cccnc43)CC2)c1", "target": "CA1", "test": "enzyme activity, inhibitor, absorbance", "setting": "pH 7.4", "pIC50": 4.83}
{"Compound": "CCOC(=O)c1c(NCCCO)c2c([nH]c1=O)CCC2", "target": "gag-pol reverse transcriptase", "test": "enzyme activity, inhibitor", "pIC50": "< 4.00"}
{"Compound": "O=C(O[C@H]1CN2CCC1CC2)N1CCc2ccccc2[C@@H]1c1ccccc1", "target": "SLC18A2", "test": "transporter uptake, inhibitor", "pIC50": 5.24}
